Publication PMC6018888 (Drug Design, Development and Therapy, 2018)

Key:
Format in all cases: in vivo, human
serum urate (sUA) = experiment: Pharmacodynamics: serum urate; conditions: for mean reduction of serum urate after 24 hours: multiple verinurad 10 mg doses
Summary of the method: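 Healthy males (screening sUA >4.5 mg/dL) took oral modified-release 2.5 mg tablets or placebo (6:2 per panel) once daily for 7 days (days 6–12), after a moderate-fat breakfast. Japanese panels received 2.5–15 mg and non-Asian subjects 10 mg. Serum sampled predose days 1, 6 and 8–12, then to 72 h (day 12). Maximum percent change from baseline and its timing were read directly from concentration–time data.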

[1] = tested on: urinary excretion of uric acid; experiment: Pharmacodynamics: urinary uric acid excretion; conditions: for CLUR0–24 / FEUA0–24: mean (95% CI); for percent change from baseline in AeUR over 0–6 hours: non-Asian subjects
Summary of the method: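 Total-catch urine was collected at 6- or 12-h intervals from predose to 72 h after dosing on days 1 (fasted ≥10 h, no food 4 h postdose) and 12, and to 24 h on day 6 (fed). Urine uric acid, urine creatinine and serum creatinine were measured. CLUR0–24 = urinary uric acid amount ÷ urate AUC0–24. FEUA0–24 = CLUR0–24 ÷ creatinine clearance × 100.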

[2] = tested on: healthy Japanese and non-Asian adult male subjects; experiment: Safety and tolerability assessment; conditions: for incidence of TEAEs: 10 mg dose level
Summary of the method: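 Adverse events were assessed daily in all dosed subjects, graded by Rheumatology Common Toxicity Criteria v2.0, with relatedness judged by the investigator. Clinical laboratory samples were taken at screening, admission, days 2, 5, 7 and 13, and at follow-up. Supine vital signs and oral temperature were measured at set times. Physical examination and 12-lead ECG were done at screening and follow-up.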

[3] = Verinurad urinary pharmacokinetics; conditions: for CLR0–24 / fe0–24: Japanese subjects, geometric mean (95% CI)
[4] = Japanese subjects, 2.5 mg multiple once-daily doses, fed
[5] = Japanese subjects, 5 mg multiple once-daily doses, fed
[6] = Japanese subjects, 10 mg multiple once-daily doses, fed
[7] = Japanese subjects, 15 mg multiple once-daily doses, fed
[8] = non-Asian subjects, 10 mg multiple once-daily dosing, fed
[9] = Japanese subjects, 2.5 mg multiple dose, fed
[10] = Japanese subjects, 2.5 mg single dose, fasted
[11] = Japanese subjects, 2.5 mg single dose, fed
[12] = Japanese subjects, 5 mg multiple dose, fed
[13] = Japanese subjects, 5 mg single dose, fasted
[14] = Japanese subjects, 5 mg single dose, fed
[15] = Japanese subjects, 10 mg multiple dose, fed
[16] = Japanese subjects, 10 mg single dose, fasted
[17] = Japanese subjects, 10 mg single dose, fed
[18] = Japanese subjects, 15 mg multiple dose, fed
[19] = Japanese subjects, 15 mg single dose, fasted
[20] = Japanese subjects, 15 mg single dose, fed
[21] = Non-Asian subjects, 10 mg multiple dose, fed
[22] = Non-Asian subjects, 10 mg single dose, fasted
[23] = Non-Asian subjects, 10 mg single dose, fed
[24] = Japanese subjects, pooled verinurad (n=24)
[25] = Non-Asian subjects, pooled verinurad (n=6)
[26] = 2.5 mg single dose, fasted, day 1
[27] = 5 mg once daily multiple doses, fed, day 12
[28] = 5 mg single dose, fasted, day 1
[29] = 10 mg once daily multiple doses, fed, day 12
[30] = 10 mg single dose, fasted, day 1
[31] = 15 mg once daily multiple doses, fed, day 12
[32] = 15 mg single dose, fasted, day 1

## CC(C)(Sc1ccncc1-c1ccc(C#N)c2ccccc12)C(=O)O [verinurad]
Serum urate (sUA); Japanese and non-Asian subjects, multiple once-daily doses, fed
  time of maximum reduction in sUA: ≤ 12 hours postdose
Serum urate (sUA); [4]
  sUA least square mean maximum percent change from baseline at 12 hours: −31%
  sUA percent change from baseline at 24 hours: −16%
Serum urate (sUA); [5]
  sUA least square mean maximum percent change from baseline at 12 hours: −50%
  sUA percent change from baseline at 24 hours: −31%
Serum urate (sUA); [6]
  sUA least square mean maximum percent change from baseline at 12 hours: −62%
  sUA percent change from baseline at 24 hours: −46%
Serum urate (sUA); [7]
  sUA concentration at maximum reduction: < 2 mg/dL
  sUA least square mean maximum percent change from baseline at 12 hours: −74%
  sUA percent change from baseline at 24 hours: −55%
Serum urate (sUA); Japanese subjects
  mean reduction of serum urate after 24 hours: 46%
Serum urate (sUA); [8]
  sUA maximum percent change from baseline: −58%
  sUA percent change from baseline at 24 hours postdose: −44%
Serum urate (sUA); non-Asian subjects
  mean reduction of serum urate after 24 hours: 44%
[1]; [9]
  CLUR0–24: 12.2 (10.3–14.2) mL/min
  FEUA0–24: 7.57 (6.74–8.41) %
[1]; [10]
  CLUR0–24: 7.82 (6.90–8.74) mL/min
  FEUA0–24: 7.72 (6.01–9.43) %
[1]; [11]
  CLUR0–24: 11.4 (9.74–13.0) mL/min
  FEUA0–24: 7.75 (6.80–8.70) %
[1]; Japanese subjects, 2.5 mg, day 1 (fasted)
  percent change from baseline in AeUR, 0–6 hour interval: 18%
[1]; Japanese subjects, 2.5 mg, day 6 (fed)
  percent change from baseline in AeUR, 0–6 hour interval: 62%
[1]; Japanese subjects, 2.5 mg, day 12 (steady-state, fed)
  percent change from baseline in AeUR, 0–6 hour interval: −17%
[1]; [12]
  CLUR0–24: 13.7 (9.35–18.1) mL/min
  FEUA0–24: 14.5 (9.93–19.1) %
[1]; [13]
  CLUR0–24: 10.9 (8.88–12.9) mL/min
  FEUA0–24: 9.05 (7.20–10.9) %
[1]; [14]
  CLUR0–24: 16.0 (11.7–20.3) mL/min
  FEUA0–24: 11.2 (7.42–14.9) %
[1]; Japanese subjects, 5 mg, day 1 (fasted)
  percent change from baseline in AeUR, 0–6 hour interval: 59%
[1]; Japanese subjects, 5 mg, day 6 (fed)
  percent change from baseline in AeUR, 0–6 hour interval: 114%
[1]; Japanese subjects, 5 mg, day 12 (steady-state, fed)
  percent change from baseline in AeUR, 0–6 hour interval: −35%
[1]; [15]
  CLUR0–24: 19.7 (16.7–22.7) mL/min
  FEUA0–24: 13.7 (10.8–16.6) %
[1]; [16]
  CLUR0–24: 14.3 (10.7–17.9) mL/min
  FEUA0–24: 10.8 (7.87–13.6) %
[1]; [17]
  CLUR0–24: 16.0 (9.88–22.1) mL/min
  FEUA0–24: 20.5 (11.3–29.6) %
[1]; Japanese subjects, 10 mg, day 1 (fasted)
  percent change from baseline in AeUR, 0–6 hour interval: 114%
[1]; Japanese subjects, 10 mg, day 6 (fed)
  percent change from baseline in AeUR, 0–6 hour interval: 131%
[1]; Japanese subjects, 10 mg, day 12 (steady-state, fed)
  percent change from baseline in AeUR, 0–6 hour interval: −33%
[1]; [18]
  CLUR0–24: 23.9 (14.9–32.9) mL/min
  FEUA0–24: 16.0 (10.7–21.2) %
[1]; [19]
  CLUR0–24: 15.0 (6.40–23.6) mL/min
  FEUA0–24: 14.5 (7.08–22.0) %
[1]; [20]
  CLUR0–24: 12.1 (4.04–20.2) mL/min
  FEUA0–24: 9.61 (2.96–16.3) %
[1]; Japanese subjects, 15 mg, day 1 (fasted)
  percent change from baseline in AeUR, 0–6 hour interval: 77%
[1]; Japanese subjects, 15 mg, day 6 (fed)
  percent change from baseline in AeUR, 0–6 hour interval: 49%
[1]; Japanese subjects, 15 mg, day 12 (steady-state, fed)
  percent change from baseline in AeUR, 0–6 hour interval: 6%
[1]; [21]
  CLUR0–24: 20.6 (13.7–27.4) mL/min
  FEUA0–24: 13.2 (8.45–17.9) %
[1]; [22]
  CLUR0–24: 15.3 (7.35–23.3) mL/min
  FEUA0–24: 10.4 (4.84–16.0) %
[1]; [23]
  CLUR0–24: 18.6 (8.95–28.2) mL/min
  FEUA0–24: 11.7 (6.44–17.0) %
[1]; 10 mg, day 1
  percent change from baseline in AeUR over 0–6 hours: 70%
[1]; 10 mg, day 6
  percent change from baseline in AeUR over 0–6 hours: 141%
[1]; 10 mg, day 12
  percent change from baseline in AeUR over 0–6 hours: -41%
[2]; [24]
  AE possibly related to study drug, severe severity/life-threatening: 0 n (%) [events]
  Any AE, severe severity/life-threatening: 0 n (%) [events]
  SAEs: 0 n (%) [events]
[2]; Japanese subjects
  incidence of TEAEs: 2 n
[2]; [25]
  AE possibly related to study drug, moderate severity: 0 n (%) [events]
  AE possibly related to study drug, severe severity/life-threatening: 0 n (%) [events]
  Any AE, severe severity/life-threatening: 0 n (%) [events]
  SAEs: 0 n (%) [events]
  Subjects withdrawn due to AEs: 0 n (%) [events]
[2]; all subjects
  serum chemistry, hematology, coagulation, urinalysis parameters: No safety concerns were identified
  vital signs, 12-lead electrocardiograms, physical examinations: No clinically significant findings
[2]; all subjects, during the study
  deaths, serious AEs, significant AEs of interest: No deaths, other serious AEs, or other significant AEs of interest were reported
[2]; healthy male Japanese and non-Asian subjects, single and multiple once-daily doses 2.5 to 15 mg
  tolerability: well tolerated
[2]; non-Asian subjects
  incidence of TEAEs: 2 n
[2]; one subject, 3 days after a single 2.5 mg dose, resolved by day 14
  serum creatinine elevation: 1.5 × baseline
[2]; one subject, day 13 following daily dosing with 10 mg, unlikely to be related
  TEAE of moderate severity: moderately severe muscle strain
[3]; [26]
  CLR0–24: 16.1 (9.41–27.6) mL/min
  fe0–24: 0.896 (0.620–1.29) %
[3]; 2.5 mg single dose, fed, day 6
  CLR0–24: 15.7 (9.54–25.8) mL/min
  fe0–24: 1.27 (0.659–2.47) %
[3]; [27]
  CLR0–24: 17.0 (11.8–24.5) mL/min
  fe0–24: 1.65 (0.959–2.84) %
[3]; [28]
  CLR0–24: 16.4 (11.3–23.7) mL/min
  fe0–24: 0.640 (0.279–1.47) %
[3]; 5 mg single dose, fed, day 6
  CLR0–24: 15.1 (11.8–19.3) mL/min
  fe0–24: 1.09 (0.730–1.64) %
[3]; [29]
  CLR0–24: 17.0 (9.43–25.4) mL/min
  fe0–24: 1.77 (1.38–2.25) %
[3]; [30]
  CLR0–24: 13.1 (10.1–16.9) mL/min
  fe0–24: 0.733 (0.558–0.964) %
[3]; 10 mg single dose, fed, day 6
  fe0–24: 1.63 (1.24–2.16) %
[3]; [31]
  CLR0–24: 16.0 (8.22–31.3) mL/min
  fe0–24: 1.83 (1.23–2.73) %
[3]; [32]
  CLR0–24: 9.30 (5.46–15.9) mL/min
  fe0–24: 0.788 (0.424–1.45) %
[3]; 15 mg single dose, fed, day 6
  CLR0–24: 12.0 (6.06–23.7) mL/min
  fe0–24: 1.14 (0.907–1.45) %
[3]; multiple dosing, 90% CI 79.7–126
  renal clearance GMR, Japanese vs non-Asian: 100%
[3]; multiple dosing, 90% CI 98.7–153
  fraction of drug excreted in urine GMR, Japanese vs non-Asian: 123%
[3]; single dose, fasted, 90% CI 53.7–91.4
  renal clearance GMR, Japanese vs non-Asian: 70.0%
[3]; single dose, fasted, 90% CI 70.9–124
  fraction of drug excreted in urine GMR, Japanese vs non-Asian: 93.7%
[3]; single dose, fed, 90% CI 65.0–101
  renal clearance GMR, Japanese vs non-Asian: 80.9%
[3]; single dose, fed, 90% CI 107–191
  fraction of drug excreted in urine GMR, Japanese vs non-Asian: 143%
